# Laboratory results reported in ChEMBL document CHEMBL1153722, “Design, synthesis, and characterization of peptide-based rab geranylgeranyl transferase inhibitors” (J Med Chem, 2009).
# Peptide text beside a SMILES is read from it. * marks the point of attachment. Hydrocinnamoyl = O=C(CCc1ccccc1)*; Undecanoyl = CCCCCCCCCCC(=O)*; Morpholide = C1CN(*)CCO1; Cbz = O=C(OCc1ccccc1)*
# Species on record: Rattus norvegicus
# Experiment: Inhibition of rat recombinant Rab geranylgeranyltransferase at 100 uM in presence of canine Rab7 and rat REP1 NBD-FPP based continuous fluorimetric assay
# Procedure, shortened: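 Continuous fluorometric assay in 96/384-well format: 3 μM Rab7, 3 μM REP1, 9 μM NBD-FPP and 400 nM RabGGTase, with or without inhibitor. […] IC50 was calculated from three independent measurements.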
row,inhibition [%],SMILES
1,95,O=C(CCc1ccccc1)N[C@@H](CO)C(=O)N[C@@H](Cc1ccccc1)C(=O)N[C@@H](CO)C(=O)O (Hydrocinnamoyl-Ser-Phe-Ser-OH)
2,66,O=C(CNC(=O)[C@H](Cc1c[nH]cn1)NC(=O)OCc1ccccc1)N[C@@H](Cc1ccc(O)cc1)C(=O)c1nc2ccccc2[nH]1
3,81,COC(=O)[C@H](CC(C)C)NC(=O)[C@H](COC(C)(C)C)NC(=O)[C@H](Cc1ccccc1)NC(=O)CCc1ccccc1
4,94,O=C(CCc1ccccc1)N[C@@H](CO)C(=O)N[C@@H](Cc1ccccc1)C(=O)N[C@@H](CO)C(=O)N1CCOCC1 (Hydrocinnamoyl-Ser-Phe-Ser-Morpholide)
5,96,NCCCC[C@H](NC(=O)CCc1ccccc1)C(=O)N[C@@H](Cc1c[nH]cn1)C(=O)N[C@@H](CO)C(=O)NCc1cccc(F)c1
6,110,CC(C)C[C@H](NC(=O)[C@H](CO)NC(=O)[C@H](Cc1ccccc1)NC(=O)c1ccc(-c2ccccc2)cc1)C(N)=O
7,124,O=C(CNC(=O)c1csc(C2CCNCC2)n1)N[C@@H](Cc1ccccc1)C(=O)N[C@@H](Cc1c[nH]cn1)C(=O)O
8,64,CCCCCCCCCCC(=O)N[C@@H](Cc1ccc(O)cc1)C(=O)N[C@@H](Cc1c[nH]cn1)C(=O)N[C@@H](Cc1c[nH]cn1)C(=O)O (Undecanoyl-Tyr-His-His-OH)
9,108,O=C(CNC(=O)[C@H](Cc1ccc(O)cc1)NC(=O)c1ccc(F)cc1)N[C@@H](Cc1ccc(O)cc1)C(=O)N1CCOCC1
10,59,CCC/C=C/c1cccc(/C=C/C(=O)N[C@H](Cc2cnc[nH]2)C(=O)N[C@@H](Cc2ccc(O)cc2)C(=O)N[C@@H](Cc2ccccc2)C(=O)O)c1
11,76,CCCCCCCCCCCOc1ccc(C(=O)N[C@@H](Cc2c[nH]cn2)C(=O)N[C@@H](Cc2ccc(O)cc2)C(=O)N[C@@H](Cc2ccccc2)C(=O)Nc2nccs2)cc1
12,92,O=C(CNC(=O)[C@H](Cc1ccc(O)cc1)NCCc1ccc(F)cc1)N[C@@H](Cc1ccc(O)cc1)C(=O)N1CCOCC1
13,84,Cc1nc(C)c(C(=O)OC[C@H](NC(=O)[C@H](Cc2ccccc2)NC(=O)[C@H](CO)NC(=O)c2coc(-c3ccccc3)n2)C(=O)O)o1
14,101,CCCCCCCCCCCOc1ccc(C(=O)N[C@@H](Cc2c[nH]cn2)C(=O)N[C@@H](Cc2ccc(O)cc2)C(=O)N[C@@H](Cc2ccccc2)C(=O)N(C)CCc2ccccn2)cc1
15,75,CCCCCCCCCCCOc1ccc(C(=O)N[C@@H](Cc2c[nH]cn2)C(=O)N[C@@H](Cc2ccc(O)cc2)C(=O)N[C@@H](Cc2ccccc2)C(=O)O)cc1
16,83,C[C@@H](O)[C@H](NC(=O)/C=C/c1ccccc1)C(=O)N[C@@H](Cc1ccccc1)C(=O)N[C@@H](CCC(N)=O)C(=O)O
17,124,O=C(CNC(=O)[C@H](Cc1ccccc1)NC(=O)c1csc(-c2cccs2)n1)N[C@@H](CO)C(=O)Nc1nccs1
18,96,CC(C)C[C@H](NC(=O)[C@H](COC(C)(C)C)NC(=O)[C@H](Cc1ccccc1)NC(=O)CCc1ccccc1)C(N)=O
19,53,CCCCCCCCCCC(=O)N[C@@H](Cc1c[nH]cn1)C(=O)N[C@@H](Cc1ccccc1)C(=O)N[C@@H](Cc1ccc(O)cc1)C(=O)NCC(O)CO (stereo not given in full)
20,53,CC(C)C[C@H](NC(=O)[C@H](CO)NC(=O)[C@H](Cc1ccccc1)NC(=O)c1ccc(-c2ccccc2)cc1)C(=O)OCCCl

row,inhibition [%],SMILES
1,70,COC(=O)[C@H](Cc1ccc(O)cc1)NC(=O)CNC(=O)[C@H](Cc1c[nH]cn1)NC(=O)OCc1ccccc1 (Cbz-His-Gly-Tyr-OMe)
2,107,CCCCCCCCCCCOc1ccc(C(=O)N[C@@H](Cc2ccc(O)cc2)C(=O)N[C@@H](Cc2ccc(O)cc2)C(=O)N[C@@H](Cc2ccc(O)cc2)C(=O)OCCCl)cc1
3,86,O=C(/C=C/c1ccc(F)cc1)N[C@@H](CO)C(=O)N[C@@H](Cc1ccccc1)C(=O)N[C@@H](CO)C(=O)NC1CCCCC1
4,99,CCCCCCCCCCCOc1ccc(C(=O)N[C@@H](Cc2ccc(O)cc2)C(=O)N[C@@H](Cc2ccc(O)cc2)C(=O)N[C@@H](Cc2ccc(O)cc2)C(=O)NCc2ccc(F)cc2F)cc1
5,92,CC[C@H](C)[C@H](NC(=O)c1ccc(-c2ccccc2)cc1)C(=O)N[C@@H](C(=O)N[C@@H](CCC(N)=O)C(=O)N1CCOCC1)C(C)C
6,11,C[C@H](NC(=O)/C=C/c1ccc(F)cc1)C(=O)NCC(=O)N[C@@H](Cc1ccc(O)cc1)C(=O)NC1CCCCC1
7,106,C=CCOC(=O)[C@H](Cc1c[nH]cn1)NC(=O)[C@H](Cc1ccccc1)NC(=O)CNC(=O)C1COC(c2ccccc2)=N1 (stereo not given in full)
8,69,COC(=O)[C@H](CC(C)C)NC(=O)[C@H](CO)NC(=O)[C@H](Cc1ccccc1)NC(=O)CCc1ccccc1
9,100,CC[C@H](C)[C@H](NC(=O)c1ccc(-c2ccccc2)cc1)C(=O)N[C@@H](C(=O)N[C@@H](CCC(N)=O)C(=O)N1CCCCC1)C(C)C
10,52,CCCCCCCCCCC(=O)N[C@@H](Cc1c[nH]cn1)C(=O)N[C@@H](Cc1c[nH]cn1)C(=O)N[C@@H](CO)C(=O)NOC(C)(C)C
11,63,CCCCCCCCCCCC(=O)N[C@@H](Cc1c[nH]cn1)C(=O)N[C@@H](Cc1c[nH]cn1)C(=O)N[C@@H](CO)C(=O)NCC(O)CO (stereo not given in full)
12,100,NCCOC(=O)[C@H](Cc1ccc(O)cc1)NC(=O)CCNC(=O)[C@H](Cc1c[nH]cn1)NC(=O)OCc1ccccc1
13,102,CCCCCCCCCCCOc1ccc(C(=O)N[C@@H](Cc2ccc(O)cc2)C(=O)N[C@@H](Cc2ccc(O)cc2)C(=O)N[C@@H](Cc2ccc(O)cc2)C(=O)OC)cc1
14,69,C[C@H](NC(=O)C(Br)C(Br)c1ccc(F)cc1)C(=O)NCC(=O)N[C@@H](Cc1ccc(O)cc1)C(=O)Nc1ccc(F)cc1F (stereo not given in full)
15,61,CCCCCCCCCCC(=O)N[C@@H](Cc1ccc(O)cc1)C(=O)N[C@@H](Cc1c[nH]cn1)C(=O)N[C@@H](Cc1ccc(O)cc1)C(=O)OCCN
16,100,O=C(/C=C/c1ccc(F)cc1)N[C@@H](CO)C(=O)N[C@@H](Cc1ccccc1)C(=O)N[C@@H](CO)C(=O)NCc1ccccc1
17,79,CCCCCCCCCCC(=O)N[C@@H](Cc1ccc(O)cc1)C(=O)N[C@@H](Cc1c[nH]cn1)C(=O)N[C@@H](Cc1c[nH]cn1)C(N)=O (Undecanoyl-Tyr-His-His-NH2)
18,109,C=CCOC(=O)[C@H](CO)NC(=O)CNC(=O)[C@H](Cc1ccccc1)NC(=O)c1coc(-c2ccccc2)n1
19,87,CCCCCCCCCCCOc1ccc(C(=O)N[C@@H](Cc2c[nH]cn2)C(=O)N[C@@H](Cc2c[nH]cn2)C(=O)N[C@@H](Cc2c[nH]cn2)C(=O)OC)cc1
20,98,C[C@@H](NC(=O)CCc1ccccc1)C(=O)N[C@@H](Cc1ccccc1)C(=O)N[C@@H](CCC(=O)O)C(=O)NCCO

row,inhibition [%],SMILES
1,97,CC(C)C[C@H](NC(=O)[C@H](CO)NC(=O)[C@H](Cc1ccccc1)NC(=O)CCc1ccccc1)C(=O)OCCCl
2,107,CCOC(=O)[C@H](CCC(N)=O)NC(=O)[C@H](Cc1ccccc1)NC(=O)[C@H](C)NC(=O)CCc1ccccc1 (Hydrocinnamoyl-Ala-Phe-Gln-OEt)
3,86,COC(=O)[C@H](CO)NC(=O)[C@H](Cc1c[nH]cn1)NC(=O)[C@H](CCCCN)NC(=O)CCc1ccccc1 (Hydrocinnamoyl-Lys-His-Ser-OMe)
4,127,CCCCCCCCCCCOc1ccc(C(=O)N[C@@H](Cc2c[nH]cn2)C(=O)N[C@@H](Cc2ccc(O)cc2)C(=O)N[C@@H](Cc2ccccc2)C(=O)NCCCCN)cc1
5,86,O=C(CNC(=O)[C@H](Cc1ccc(O)cc1)NC(=O)c1coc(-c2ccccc2)n1)N[C@@H](Cc1c[nH]cn1)C(=O)O
6,102,CC(C)[C@H](NC(=O)c1coc(-c2ccccc2)n1)C(=O)NCC(=O)N[C@@H](Cc1ccc(O)cc1)C(=O)Nc1ccc(F)cc1F
7,80,CC(C)(C)Oc1ccc(C[C@H](NC(=O)CNC(=O)[C@H](Cc2cn(C(c3ccccc3)(c3ccccc3)c3ccccc3)cn2)NC(=O)c2coc(-c3ccccc3)n2)C(=O)O)cc1
8,57,COC(=O)[C@H](CC(C)C)NC(=O)[C@H](CO)NC(=O)[C@H](Cc1ccccc1)NC(=O)/C=C/c1ccc(F)cc1
9,136,COC(=O)[C@H](CO)NC(=O)CNC(=O)[C@H](Cc1ccccc1)NC(=O)C1COC(c2ccccc2)=N1 (stereo not given in full)
10,76,COC(=O)[C@H](CCC(N)=O)NC(=O)[C@H](Cc1ccccc1)NC(=O)[C@H](CO)NC(=O)CCc1ccccc1 (Hydrocinnamoyl-Ser-Phe-Gln-OMe)
11,106,CC[C@H](C)[C@H](NC(=O)c1ccc(-c2ccccc2)cc1)C(=O)N[C@@H](C(=O)N[C@@H](CCC(N)=O)C(=O)Nc1cccc(Br)n1)C(C)C
12,94,CON(C)C(=O)[C@H](CC(C)C)NC(=O)[C@H](COC(C)(C)C)NC(=O)[C@H](Cc1ccccc1)NC(=O)/C=C/c1ccc(F)cc1
13,97,CCCCCCCCCCC(=O)N[C@@H](Cc1c[nH]cn1)C(=O)N[C@@H](Cc1cnc[nH]1)C(=O)N[C@@H](Cc1ccc(O)cc1)C(=O)OCCN
14,47,COc1ccc(C[C@@H](C(=O)N(C)[C@@H](Cc2ccccc2)C(=O)OCC(=O)O)N(C)C(=O)[C@@H](Cc2ccc(O)cc2)NC(=O)CCc2ccccc2)cc1
15,74,O=C(CNC(=O)[C@H](Cc1c[nH]cn1)NC(=O)OCc1ccccc1)N[C@@H](Cc1ccc(O)cc1)C(=O)NCC(O)CO (stereo not given in full)
16,99,NC(=O)CC[C@H](NC(=O)[C@H](Cc1ccccc1)NC(=O)[C@H](CO)NC(=O)CCc1ccccc1)C(=O)NC1CCCCC1
17,88,O=C(N[C@@H](Cc1ccc(O)cc1)C(=O)N[C@@H](Cc1ccc(O)cc1)C(=O)N[C@@H](Cc1ccc(O)cc1)C(=O)NC1CCCCC1)c1ccc(F)cc1F
18,93,NC(=O)CC[C@H](NC(=O)[C@H](Cc1ccccc1)NC(=O)CNC(=O)CCc1ccccc1)C(=O)Nc1ccc(F)cc1F
19,89,O=C(/C=C/c1ccc(F)cc1)N[C@@H](CO)C(=O)N[C@@H](Cc1ccccc1)C(=O)N[C@@H](CO)C(=O)Nc1ccc(F)c(Cl)c1
20,39,O=C(N[C@@H](Cc1c[nH]cn1)C(=O)N[C@@H](Cc1ccc(O)cc1)C(=O)N[C@@H](Cc1ccccc1)C(=O)O)OCc1ccccc1 (Cbz-His-Tyr-Phe-OH)
